These results are taken from PubChem BioAssay.

Structures are written as SMILES. The source made the active and inactive calls.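 Rule for the calls, unless noted: active = duplicate-averaged activation above buffer control mean plus 5 SD of those controls; inactive = the rest.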

Assay [1] can be described thus: nonspecific flux increase, KCNQ1-free cells – parental CHO cells, counter-screen for KCNQ1 potentiator project (AID 493006). Conditions: parental CHO-K1 cells, FluxOR thallium flux, at 10 µM; active compounds read high. The method in brief:
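Assay system: Untransfected host CHO-K1 cells with FluxOR thallium dye | Probe or stimulus: Potassium/thallium depolarization pulse | Schedule: Overnight 37 °C plating, 90 min RT dye, 20 min compound | Detection: Kinetic thallium-flux fluorescence | Read-out: Max-minus-min fluorescence over baseline, percent of buffer-to-R-L3 span | Benchmarks: Low control buffer, high control R-L3 activator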

Assay [2] deals with Potassium voltage-gated channel subfamily KQT member 1 (Homo sapiens) (UniProt P51787). Kind of assay: enhancement of KCNQ1 channel thallium flux – FluxOR thallium flux, CHO cells, duplicates, confirmation (AID 493007;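 active = potentiation averaged over duplicate wells exceeding buffer-only control mean by more than 3 SD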;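 for outcome: cells depolarized by a potassium plus thallium sulfate stimulus after compound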). The note with it: KCNQ1 cell line, FluxOR thallium flux fluorescence, at 10 µM; active compounds read high, % of reference activator effect, buffer zero. The method, boiled down:
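Material: KCNQ1-expressing CHO cell line; Incubation: FluxOR dye loading 90 min, compound exposure 20 min, room temperature; Detection: FluxOR Tl+ flux fluorescence, 10 s baseline plus 110 s recording; Read-out: percent activation between buffer and R-L3 responses; Control set: buffer-only wells as 0% and R-L3 activator as 100%; Replication: duplicate wells per compound.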

For assay [3], the target named is Potassium voltage-gated channel subfamily KQT member 2 (Rattus norvegicus) (UniProt O88943). Kind of assay: KCNQ2 thallium flux enhancement – KCNQ2-CHO-K1 cells, selectivity assay for KCNQ1 potentiator project (AID 493009;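 active = mean duplicate potentiation above the buffer control mean plus 5 SD of buffer wells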;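 note: assay conditions were tuned for KCNQ1 rather than KCNQ2 modulators; signal is max minus min fluorescence divided by baseline after thallium stimulus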). The note with it: FluxOR thallium flux fluorescence, at 10 µM; active compounds read high, scaled: buffer 0, activator control 100.
The target of assay [4] is Potassium voltage-gated channel subfamily KQT member 1 (Homo sapiens) (UniProt P51787). Kind of assay: KCNQ1 activators by electrophysiology – IonWorks patch clamp, KCNQ1-CHO cells, orthogonal assay for KCNQ1 potentiator project, confirmation (AID 493184;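 active = current rise at least 3 SD above the untreated control mean in each of two repeat wells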). The note with it: automated patch clamp current, at 10 µM; active compounds read high. The method, boiled down: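 assay system = KCNQ1-expressing CHO cells | medium = external bath solution at pH 7.4 | probe or stimulus = 2,000 ms depolarization, -90 to +40 mV | compound dosing = 10 µM final, single point | measured by = automated voltage clamp, amphotericin B perforated patch | measure = percent current increase versus pre-compound level | replication = duplicates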
Potassium voltage-gated channel subfamily KQT member 1 (Homo sapiens), sequence (P51787 whole entry, looked up): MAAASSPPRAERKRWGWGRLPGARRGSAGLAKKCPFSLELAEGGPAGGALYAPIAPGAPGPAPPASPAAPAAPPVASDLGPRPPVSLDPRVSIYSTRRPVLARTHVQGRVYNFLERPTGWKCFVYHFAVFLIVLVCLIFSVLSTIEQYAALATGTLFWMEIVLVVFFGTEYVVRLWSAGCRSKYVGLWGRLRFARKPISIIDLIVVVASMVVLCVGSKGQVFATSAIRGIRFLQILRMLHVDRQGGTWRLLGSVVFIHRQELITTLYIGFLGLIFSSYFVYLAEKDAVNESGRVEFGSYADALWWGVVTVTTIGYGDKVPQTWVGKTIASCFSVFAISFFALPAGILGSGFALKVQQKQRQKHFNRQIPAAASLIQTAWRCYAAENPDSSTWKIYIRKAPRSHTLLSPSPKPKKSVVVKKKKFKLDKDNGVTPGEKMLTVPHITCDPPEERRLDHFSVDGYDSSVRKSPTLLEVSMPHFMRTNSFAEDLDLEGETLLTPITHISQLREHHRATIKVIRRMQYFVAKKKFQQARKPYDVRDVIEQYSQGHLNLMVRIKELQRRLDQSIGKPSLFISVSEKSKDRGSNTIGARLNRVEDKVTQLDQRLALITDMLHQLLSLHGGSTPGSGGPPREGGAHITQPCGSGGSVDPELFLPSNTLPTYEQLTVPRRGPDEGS

Potassium voltage-gated channel subfamily KQT member 2 (Rattus norvegicus), sequence (O88943 whole entry, looked up): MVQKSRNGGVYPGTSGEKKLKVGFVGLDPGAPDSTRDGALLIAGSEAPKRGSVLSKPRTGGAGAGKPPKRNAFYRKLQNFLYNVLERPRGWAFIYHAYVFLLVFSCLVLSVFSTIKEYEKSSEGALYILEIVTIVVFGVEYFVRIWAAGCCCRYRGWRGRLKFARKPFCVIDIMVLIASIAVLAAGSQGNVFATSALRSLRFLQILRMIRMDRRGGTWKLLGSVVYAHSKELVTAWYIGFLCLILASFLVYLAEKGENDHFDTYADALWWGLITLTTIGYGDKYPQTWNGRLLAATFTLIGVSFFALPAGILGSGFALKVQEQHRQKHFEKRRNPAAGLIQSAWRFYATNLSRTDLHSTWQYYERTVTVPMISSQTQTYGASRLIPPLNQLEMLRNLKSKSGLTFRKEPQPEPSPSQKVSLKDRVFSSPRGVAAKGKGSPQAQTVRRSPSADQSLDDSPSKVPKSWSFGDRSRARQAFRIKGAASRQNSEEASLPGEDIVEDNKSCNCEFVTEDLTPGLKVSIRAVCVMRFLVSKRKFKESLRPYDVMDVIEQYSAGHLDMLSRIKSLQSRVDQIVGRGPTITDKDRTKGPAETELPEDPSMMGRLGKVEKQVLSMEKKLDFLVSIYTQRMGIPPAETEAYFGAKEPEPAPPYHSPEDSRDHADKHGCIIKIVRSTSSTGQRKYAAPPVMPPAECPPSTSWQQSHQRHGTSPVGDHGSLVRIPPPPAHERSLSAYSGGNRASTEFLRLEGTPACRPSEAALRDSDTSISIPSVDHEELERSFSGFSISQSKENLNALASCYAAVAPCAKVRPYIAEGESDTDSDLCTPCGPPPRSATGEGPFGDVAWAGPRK

Regarding `CCCn1c(=S)[nH]c2ccccc2c1=O`, the activation in assay [1] was 153% (active). Also, the potentiation in assay [2] is 18.5% (active); in assay [3] it was 168% (active). The outcome in assay [4] was inactive.

`Cc1nnc(SCC(=O)N(Cc2ccccc2)C(C)C)n1-c1ccccc1`: the result in assay [1], in assay [2], in assay [3] and in assay [4] was inactive.

Regarding `COC(=O)c1c(NS(=O)(=O)c2ccc3ccccc3c2)sc2c1CCCC2`, in assay [1], the activation is 216% (active). Besides, the potentiation was 60.5% (active) in assay [2] and 232% (active) in assay [3]. The outcome in assay [4] was inactive.

As to `CCC1(c2ccccc2)NC(=S)N(c2ccc(C)c(C)c2)N1` (stereo not given), the activation in assay [1] was 542% (active). Besides, the potentiation in assay [2] is 271% (active); in assay [3], 572% (active). Further, in assay [4], the outcome was inactive.

Turning to `CN(CCCNC(=O)CSc1cc(=O)n(C)c2ccc(Cl)cc12)Cc1ccccc1`, the result in assay [1], in assay [2], in assay [3] and in assay [4] was inactive.

With `CCC1CCc2c(sc(NC(=O)C3CC=CCC3C(=O)O)c2C#N)C1` (stereo not given), the result in assay [1], in assay [2], in assay [3] and in assay [4] was inactive.

Consider `Cc1sc2ncnc(SCC(=O)c3ccc(O)cc3O)c2c1C`, for which the activation in assay [1] was 150% (active). The potentiation in assay [2] was 20.5% (active); in assay [3], 176% (active). In addition, in assay [4], the result was inactive.

For `CC1CCCCC1NC(=S)NC(=O)c1cccs1` (stereo not given), the activation in assay [1] was 181% (active). The potentiation was 100% (active) in assay [2] and 300% (active) in assay [3]. Also, in assay [4], the outcome was inactive.

`COc1ccccc1NS(=O)(=O)c1cc(NC(=O)c2cnccn2)ccc1N1CCOCC1`: the activation in assay [1] is 222% (active). For the same molecule, the potentiation in assay [2] is 54% (active); in assay [3], 248% (active). For the same molecule, the result in assay [4] was inactive.

In the case of `Cc1ccc(-c2c(=O)n(O)c3ccccc3[n+]2[O-])cc1`, the activation in assay [1] is 202% (active). For the same molecule, the potentiation was 25% (active) in assay [2] and 184% (active) in assay [3]. Besides, the outcome in assay [4] was inactive.

As for `COc1ccc(-c2nnc(Nc3nc4c(OC)cccc4s3)o2)cc1`, the activation in assay [1] is 468% (active). Further, the potentiation was 164% (active) in assay [2] and 392% (active) in assay [3]. Besides, in assay [4], the outcome was inactive.

Regarding `COCCn1c(SCC(=O)NCc2ccc3c(c2)OCO3)nnc1C(C)C`, the outcome in assay [1], in assay [2], in assay [3] and in assay [4] was inactive.

Turning to `O=C(C1CCN(Cc2ccccc2)CC1)N1CCN(C/C=C/c2ccccc2)CC1`, the result in assay [1], in assay [2], in assay [3] and in assay [4] was inactive.

As to `C1=Nc2ccccc2CN1c1ccccc1`, the result in assay [1], in assay [2], in assay [3] and in assay [4] was inactive.

As for `COc1ccc2cc(CCNC(=O)C3CCCC3)c(=O)[nH]c2c1`, the result in assay [1], in assay [2], in assay [3] and in assay [4] was inactive.

On to `Cc1cccc(NC(=S)NC(=O)c2ccc(Br)o2)c1C`, for which the outcome in assay [1], in assay [2], in assay [3] and in assay [4] was inactive.

In the case of `Cc1nn(-c2ccccc2)c(Cl)c1/C=N\NC(=O)c1cncc(Br)c1`, the outcome in assay [1], in assay [2], in assay [3] and in assay [4] was inactive.

For the molecule `Cn1c(=O)c2nc3ccccc3nc2n(C)c1=O`, the activation in assay [1] was 168% (active). For the same molecule, the potentiation in assay [2] is 30.5% (active); in assay [3], 184% (active). Further, in assay [4], the outcome was inactive.

As for `COC(=O)c1c(NC(=S)Nc2ccc(F)cc2[N+](=O)[O-])sc2c1CCCCC2`, the activation in assay [1] is 160% (active). Also, the potentiation in assay [2] was 32.5% (active); in assay [3] it was 180% (active). For the same molecule, in assay [4], the outcome was inactive.

As to `COn1c(SCc2ccc(C)cc2C)nc2ccccc2c1=O`, the outcome in assay [1], in assay [2], in assay [3] and in assay [4] was inactive.

As to `COC(=O)c1cccnc1NC(=S)NC1CCCCC1`, the activation in assay [1] is 208% (active). In addition, the potentiation is 36.5% (active) in assay [2] and 233% (active) in assay [3]. For the same molecule, in assay [4], the outcome was inactive.

With `O=S1(=O)Nc2c(ccc3cccnc23)-c2ccccc21`, the result in assay [1] and in assay [4] was inactive. Moreover, the results for the potentiation in assay [2] and in assay [3] were 21% (active) and 154% (active), respectively.

Turning to `O=C1c2ccccc2NC(c2ccc(-c3cccc(Cl)c3)o2)N1O` (stereo not given), the outcome in assay [1], in assay [2], in assay [3] and in assay [4] was inactive.

Take `O=C(Nc1ccc(N2CCN(c3ccc(O)cc3)CC2)cc1)Oc1ccccc1`: the result in assay [1], in assay [2], in assay [3] and in assay [4] was inactive.

For `Cc1cc(C)c2ccc(C)[n+]([O-])c2c1O`, the result in assay [1], in assay [2], in assay [3] and in assay [4] was inactive.

In the case of `Cc1ccc(-n2c(C)cc(/C=N/NC(=O)CC3(C)OCCO3)c2C)c(C)c1`, the result in assay [1], in assay [2], in assay [3] and in assay [4] was inactive.

For the molecule `S=c1[nH]cc(Cc2ccccc2)s1`, in assay [1], the activation was 205% (active). Further, the potentiation in assay [2] is 28.5% (active); in assay [3], 216% (active). Moreover, the outcome in assay [4] was inactive.

In the case of `CCCN(CCC)C(=S)NC(=O)c1ccc(Cl)cc1Cl`, the activation in assay [1] is 470% (active). Moreover, the figures for the potentiation in assay [2] and in assay [3] were 204% (active) and 448% (active), respectively. Further, the result in assay [4] was inactive.

Turning to `CCc1ccc2[nH]c(O)c(N=Nc3nc(-c4ccccc4)cs3)c2c1`, in assay [1], the activation was 186% (active). Also, the potentiation is 178% (active) in assay [2] and 282% (active) in assay [3]. The outcome in assay [4] was inactive.

As for `O=C(CN1C(=O)CNC1=O)Nc1cccc(C(F)(F)F)c1`, the outcome in assay [1], in assay [2], in assay [3] and in assay [4] was inactive.
